hIAP block: human IAP inhibitors, primary screen, biochemical, luminescence, uHTS; Intestinal-type alkaline phosphatase (Homo sapiens), P09923; purified IAP, CDP-Star luminescence, 30 min; inhibition, % at 10 µM; actives 0.12% (n = 330,000); AID 2544, 2010;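 active = inhibition reaching a set limit with compound at 10 µM in the primary screen, cut at about 35% in these data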;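 also: plate controls were DMSO wells with enzyme for no effect and no-enzyme buffer wells for full effect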
Target sequence (P09923 whole entry, looked up): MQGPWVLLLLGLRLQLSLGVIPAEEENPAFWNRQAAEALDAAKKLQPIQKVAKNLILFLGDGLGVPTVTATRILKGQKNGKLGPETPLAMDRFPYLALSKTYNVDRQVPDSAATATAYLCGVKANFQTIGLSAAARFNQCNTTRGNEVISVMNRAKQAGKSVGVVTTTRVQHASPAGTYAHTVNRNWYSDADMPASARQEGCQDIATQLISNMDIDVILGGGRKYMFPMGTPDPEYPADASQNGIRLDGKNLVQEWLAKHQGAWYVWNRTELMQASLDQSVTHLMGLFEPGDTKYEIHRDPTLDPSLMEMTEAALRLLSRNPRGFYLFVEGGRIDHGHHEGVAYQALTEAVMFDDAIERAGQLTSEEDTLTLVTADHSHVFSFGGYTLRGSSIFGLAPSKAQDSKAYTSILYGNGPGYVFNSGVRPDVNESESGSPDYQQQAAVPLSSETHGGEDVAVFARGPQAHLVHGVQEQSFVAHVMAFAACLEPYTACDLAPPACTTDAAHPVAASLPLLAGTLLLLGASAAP
hIAP activ: human IAP activators, primary screen, biochemical, luminescence, uHTS; Intestinal-type alkaline phosphatase (Homo sapiens), P09923; purified human IAP, CDP-Star luminescence, 30 min; active compounds read high; 1 = vehicle-only enzyme, 0 = enzyme-free background; activation factor at 10 µM; actives 0.16% (n = 330,000); AID 2524, 2010;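 active = activation factor of the enzyme at least 2-fold when tested at 20 µM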
bIAP inhibitor: bovine intestinal alkaline phosphatase inhibitors, primary screen, selectivity assay for TNAP inhibitor project, biochemical, bovine IAP, CDP-star luminescence | alkaline phosphatase, intestinal [Bos taurus] | purified bovine IAP, 30 min | inhibition, % at 20 µM | 190,000 tested, under 10 active;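 active = over 50% inhibition of intestinal alkaline phosphatase at 20 µM in the single-dose screen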
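Assay system: bovine IAP enzyme; medium: DEA buffer 100 mM, pH 9.8, with MgCl2 1.0 mM, ZnCl2 0.02 mM; doses: 20 µM single dose; incubation: enzyme reaction for 30 min at room temperature; detection: CDP-star luminescence signal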
mIAP block: inhibitors of mouse IAP, primary screen, biochemical, luminescence, uHTS; actives 0.2% (n = 330,000); inhibition, % at 10 µM; purified mouse IAP, CDP-Star luminescence, 30 min;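 active = inhibition of at least 40% at 10 µM in the primary screen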;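 also: plate controls were DMSO with enzyme for no effect and no enzyme wells for full effect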
mIAP act: activators of mouse IAP, primary screen, biochemical, luminescence, uHTS. intestinal alkaline phosphatase [Mus musculus]. muIAP, CDP-Star luminescence, 30 min; active compounds read high; 1 = vehicle-only enzyme signal, 0 = enzyme-free wells. activation factor at 10 µM. actives 0.24% (n = 330,000). AID 2805, 2010;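 active = activation factor of at least 2 at 20 µM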
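System: mouse IAP enzyme. Reagent: CDP-Star chemiluminescent phosphatase substrate. Benchmarks: DMSO wells, no-enzyme wells. Times: 30 min enzyme-substrate-compound incubation at room temperature. Detection: luminescence from enzymatic CDP-Star hydrolysis. Doses: test compounds delivered from DMSO solution.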
bIAP act: bovine intestinal alkaline phosphatase activators, primary screen, biochemical, bovine IAP, CDP-star luminescence | purified bovine IAP, 30 min; active compounds read high; fold of DMSO-control signal, blank-subtracted | activation factor at 20 µM | actives 0.17% (n = 200,000) | AID 1016, 2008;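 active = activation factor of 2 or more at 20 µM, a signal rise over negative controls twice the positive control's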
An asterisk follows results filed as active; i = inactive; . = not tested or not shown. Rows were chosen to be rich in hits. Some 0.72% of all compounds tested hit in one or more screens of this group.

SMILES | hIAP block | hIAP activ | bIAP inhibitor | mIAP block | mIAP act | bIAP act
S=C(NCCc1ccc(Cl)cc1)Nc1ccc(Cl)cc1Cl | 6 | 0.94 | -1 | -133 | 2.3* | 1
COc1ccc(NC(=O)CCC(=O)NCc2ccco2)c([N+](=O)[O-])c1 | -5 | 1.1 | . | -5 | 1.1 | .
Fc1ccccc1CNC(=S)Nc1cccc(C(F)(F)F)c1 | 22 | 0.78 | 11 | -167 | 2.7* | 0.9
COC(=O)c1sccc1NC(=O)Nc1cccc([N+](=O)[O-])c1 | -5 | 1.1 | . | 66* | 0.34 | .
CC(C)(C)CC(C)(C)NC(=S)Nc1ccc(S(=O)(=O)N2CCOCC2)cc1 | 8 | 0.92 | -3 | -115 | 2.2* | 1
S=C(NCc1ccccc1)NCc1cccc(CNC(=S)NCc2ccccc2)c1 | 6 | 0.94 | 6 | -140 | 2.4* | 0.9
CC(C)(C)Nc1nc(-c2ccc3c(c2)CCN3C(=O)C2CC2)cs1 | 12 | 0.88 | . | 8 | 0.92 | .
COc1ccccc1Nc1nc(-c2cccs2)cs1 | 5 | 0.95 | 20 | 43* | 0.57 | 0.8
Cc1ccc(NC(=O)C2CCN(S(=O)(=O)c3ccc4c(c3)NC(=O)C(C)S4)CC2)cc1Cl (stereo unspecified) | -53 | 1.5 | . | -137 | 2.4* | .
Cc1ccc2c(c1)CCCN2S(=O)(=O)c1cccc(C(=O)Nc2ccccc2C(=O)O)c1 | -6 | 1.1 | . | 4 | 0.96 | .
O=C(COc1ccc([N+](=O)[O-])cc1)NNC(=O)Nc1ccccc1F | -39 | 1.4 | . | 44* | 0.56 | .
C=CCn1c(-c2ccc(OC)cc2)nc2ccccc21 | 1 | 0.99 | 13 | 7 | 0.93 | 0.9
O=C(O)CCC1c2cc3c4cc2OC2Oc5cc6c(cc51)C(CCC(=O)O)c1cc5c7cc1OC(O6)c1cc6cc(c1)Oc1cc(cc(C(=O)O)c1)Oc1cc8cc(c1)C(Oc1cc(c(cc1C5CCC(=O)O)C3CCC(=O)O)OC(O4)c1cc(cc(c1)Oc1cc(cc(C(=O)O)c1)O8)Oc1cc(cc(C(=O)O)c1)Oc1cc(cc2c1)Oc1cc(cc(C(=O)O)c1)O6)O7 (stereo unspecified) | 9 | 1.1 | . | 48* | 0.97 | .
Cc1cc(C(=O)OCC(=O)Nc2ccccc2[N+](=O)[O-])c2ccccc2n1 | 15 | 0.85 | -108 | -4 | 1 | 2.1*
O=C(Nc1ccc(Cl)c(C(F)(F)F)c1)NC1CC2CCCC(C1)N2C1CC1 (stereo unspecified) | 8 | 0.92 | . | -337 | 4.4* | .
CCn1c2ccccc2c2cc(/C=N/n3cn[nH]c3=S)ccc21 | -13 | 1.1 | 4 | 12 | 0.88 | 1
COc1ccc(C(=O)Nc2cccc(C)c2)cc1S(=O)(=O)N1CCOCC1 | 13 | 0.87 | -6 | 2 | 0.98 | 1.1
COc1ccc(NC(=O)CN(C)S(=O)(=O)c2ccc3[nH]c(=O)oc3c2)cc1 | -5 | 1.1 | . | 14 | 0.85 | .
Cc1ccccc1NC(=O)CSc1nnc(C)c2ccccc12 | -7 | 1.1 | . | 7 | 0.93 | .
Cc1noc(-c2ccccc2)c1NC(=O)Nc1ccccc1 | 1 | 0.99 | . | -49 | 1.5 | .
O=C(CCCN1C(=O)/C(=C\c2ccco2)SC1=S)Nc1ccc2ccccc2c1 | 1 | 0.99 | 9 | 41* | 0.59 | 0.9
COc1ccc(OC)c(NC(=O)c2cc(-c3cc(C)cc(C)c3O)n[nH]2)c1 | -58 | 1.6 | . | -2 | 1 | .
Oc1cc(O)cc(/C=C/c2ccc(O)c(O)c2)c1 | 6 | 0.94 | . | 78* | 0.22 | .
Cn1c(=O)[nH]c(=O)c2c1nc(NCCCn1ccnc1)n2CCOc1ccccc1 | -14 | 1.1 | -290 | -7 | 1.1 | 3.9*
Cc1ccc(S(=O)(=O)NCCN=Cc2ccc(N(C)C)cc2)cc1 | 4 | 0.96 | . | 10 | 0.9 | .
Cc1[nH]c(C)c(C(=O)/C=C/c2ccc([N+](=O)[O-])cc2)c1C | 16 | 0.84 | . | 4 | 0.96 | .
Cc1nc2c3ccccc3nc(NNC(=O)CCC(=O)NC3CCCC3)n2n1 | 6 | 0.94 | -51 | 23 | 0.77 | 1.5
CC(=O)Nc1ccc(S(=O)(=O)NCCC(=O)NNC(=O)c2ccccc2O)cc1 | -72 | 1.7 | . | 7 | 0.93 | .

High-throughput results: PubChem, Sanford-Burnham Center for Chemical Genomics
